Assay results published in ChEMBL document CHEMBL1817552, “Isolation, identification, and biological evaluation of HIF-1-modulating compounds from Brazilian green propolis” (Bioorg Med Chem, 2011).
Active and inactive are the calls of the source. The calls are words filed in the database; no cut-off is given here.

What was measured:
HEK293 [1] = experiment: Modulation of HIF1 expressed in HEK293 cells assessed as luciferase activity under hypoxic condition at 50 uM after 24 hrs by luminometer analysis relative to hypoxic control; format: cell-based
In short: (§1)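 HEK293 stable clone carrying a luciferase reporter driven by a 68-bp ENO1 hypoxia response element upstream of the SV40 promoter, seeded at 8 × 10^4 cells/well. After 24 h, compound added; 1 h later cells moved to 1% O2 hypoxia for 24 h. Luciferase read by luminometer, expressed as ratio to hypoxic control. Final DMSO 0.5%; triplicate wells.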

HCT-116 [2] = experiment: Cytotoxicity against human HCT116 cells assessed as cell viability under normoxic condition at 100 uM after 24 hrs by MTT assay; format: functional
In short: (§2)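 HCT116 cells seeded at 6.0 × 10^3 cells/well in McCoy's 5A with 10% FBS and antibiotics, grown 24 h, then exposed to compound for 24 h under normoxia (20% O2) or hypoxia (1% O2, 94% N2, 5% CO2, 37 °C). MTT 0.5 mg/mL added for 4 h at 37 °C, cells lysed in DMSO, absorbance read at 570 nm. Final DMSO 1.0% (v/v).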

[3] = Solubility of the compound in dimethylsulfoxide; format: physicochemical
[4] = Antiangiogenic activity in 3-day-old embryonated chicken eggs at 300 ng/CAM measured on 7th embryonic day by CAM assay; format: functional, Gallus gallus, Egg
HCT-116 [5] = experiment: Cytotoxicity against human HCT116 cells assessed as cell viability under normoxic condition at 200 uM after 24 hrs by MTT assay; format: functional; in short: as §2
HCT-116 [6] = experiment: Cytotoxicity against human HCT116 cells assessed as cell viability under hypoxic condition at 200 uM after 24 hrs by MTT assay; format: functional; in short: as §2
HCT-116 [7] = experiment: Cytotoxicity against human HCT116 cells assessed as cell viability under normoxic condition at 200 uM after 7 days by clonogenic assay; format: functional
In short: (§3)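 HCT116 cells plated at 3.0 × 10^2 cells per dish and treated 24 h under normoxia (20% O2) or hypoxia (1% O2). On day 7 colonies were washed with PBS, fixed in methanol 30 min at room temperature, stained with Giemsa over 3 h, then counted.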

HCT-116 [8] = experiment: Inhibition of HIF1alpha expression in human HCT116 cells under hypoxic condition after 4 hrs by immunoblotting; format: functional, cell-based
In short: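 HCT116 cells at 4 × 10^6 per dish, grown 24 h, then exposed 4 h under hypoxia (1% O2) or normoxia (20% O2). Lysed on ice in Tris/SDS/deoxycholate buffer with protease and phosphatase inhibitors; 120 µg protein per lane on 7% SDS-PAGE. Probed with mouse anti-human HIF-1α (1:500) and β-actin control; HRP secondary, chemiluminescence quantitation.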

[9] = Modulation of HIF1 expressed in HEK293 cells assessed as luciferase activity under hypoxic condition after 24 hrs by luminometer analysis; format: cell-based; settings: HEK293, 24 h
[10] = target: T1, Hypoxia inducible factors; HIF-1-alpha, HIF-2-alpha (Homo sapiens) (UniProt Q16665+Q99814); experiment: Inhibition of HIF1-dependent HK2 mRNA expression in human HCT116 cells under hypoxic condition at 50 uM after 24 hrs by RT-PCR analysis; format: cell-based; settings: HCT-116
In short: (§4)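 HCT116 cells seeded at 1 × 10^6 per dish in McCoy's 5A/10% FBS, grown 24 h, then treated 24 h under hypoxia (1% O2) or normoxia. Total RNA extracted directly after treatment. Real-time RT-PCR run as 95 °C 30 s, then 40 cycles of 95 °C 5 s and 60 °C 30 s. Normalized to 18S rRNA, relative expression by 2^-ΔΔCT; mean ± SD.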

[11] = target: T1, Hypoxia inducible factors; HIF-1-alpha, HIF-2-alpha (Homo sapiens); experiment: Inhibition of HIF1-dependent GLUT1 mRNA expression in human HCT116 cells under hypoxic condition at 50 uM after 24 hrs by RT-PCR analysis; format: cell-based; settings: HCT-116; in short: as §4
HCT-116 [12] = experiment: Cytotoxicity against human HCT116 cells assessed as cell viability under hypoxic condition at 200 uM after 7 days by clonogenic assay; format: functional; in short: as §3
[13] = target: T1, Hypoxia inducible factors; HIF-1-alpha, HIF-2-alpha (Homo sapiens); experiment: Inhibition of HIF1-dependent VEGFA mRNA expression in human HCT116 cells under hypoxic condition at 50 uM after 24 hrs by RT-PCR analysis; format: cell-based; settings: HCT-116; in short: as §4
HCT-116 [14] = experiment: Cytotoxicity against human HCT116 cells assessed as cell viability under hypoxic condition at 50 uM after 24 hrs by MTT assay; format: functional; in short: as §2
HCT-116 [15] = experiment: Cytotoxicity against human HCT116 cells assessed as cell viability under normoxic condition at 50 uM after 7 days by clonogenic assay; format: functional
HCT-116 [16] = experiment: Cytotoxicity against human HCT116 cells assessed as cell viability under hypoxic condition at 50 uM after 7 days by clonogenic assay; format: functional
HCT-116 [17] = experiment: Cytotoxicity against human HCT116 cells assessed as cell viability under normoxic condition at 50 uM after 24 hrs by MTT assay; format: functional
HCT-116 [18] = experiment: Cytotoxicity against human HCT116 cells assessed as cell viability under normoxic condition after 24 hrs by MTT assay; format: functional, cell-based; settings: HCT-116, 24 h; in short: as §2
HEK293 [19] = experiment: Modulation of HIF1 expressed in HEK293 cells assessed as luciferase activity under hypoxic condition at 30 uM after 24 hrs by luminometer analysis relative to hypoxic control; format: cell-based; in short: as §1

In the case of `CC(C)(C)c1cc(/C=C/C(=O)O)cc(C(C)(C)C)c1O`, the Ratio (HEK293 [1]) is reported as 0.77 and the Activity (HCT-116 [2]) is reported as 108.4%.

With `C=C(C)[C@@H]1CC[C@]2(C)CC[C@]3(C)[C@H](CC[C@@H]4[C@@]5(C)CC[C@H](OC(=O)C[C@H](O)CCCCCCCCCCCCC)C(C)(C)[C@@H]5CC[C@]43C)[C@@H]12` the solubility [3] was “Insoluble”.

For `COc1ccc(/C=C/C(=O)O)cc1CC=C(C)C`, the Ratio (HEK293 [1]) was 0.82 and the Activity (HCT-116 [2]) was 95.7%.

`C=CCc1cc(/C=C/C(=O)O)ccc1O` showed a Ratio (HEK293 [1]) of 0.9 and an Activity (HCT-116 [2]) of 98.4%.

`O=C(O)/C=C/c1ccc(OC(=O)CCc2ccccc2)cc1` gave a Ratio (HEK293 [1]) of 1.08.

With `CC(C)=CCc1cc(/C=C/C(=O)O)cc(CC=C(C)C)c1O` [ARTEPILLIN] the “inhibition (INH)” value [4] was 80.9%, the Ratio (HEK293 [1]) was 1.09 and the Activity (HCT-116 [5]) was 53.3%.

With `CC(C)=CCc1cc(/C=C/C(=O)O)ccc1OC(=O)CCc1ccccc1` [BACCHARIN] the Activity (HCT-116 [6]) was 69.4%, the “inhibition (INH)” value [4] was 83.2% and the Activity (HCT-116 [7]) was 74.8%. For the same molecule, the inhibition (HCT-116 [8]) was “Dose-dependent effect”, the IC50 [9] was 77.4 µM and the inhibition [10] was “Active”. For the same molecule, the Ratio (HEK293 [1]) was 0.52, the inhibition [11] was “Active” and the Activity (HCT-116 [12]) was 74%. The Activity (HCT-116 [5]) was 58.2% and the inhibition [13] was “Active”.

`COc1ccc(-c2oc3cc(O)c(OC)c(O)c3c(=O)c2O)cc1` [BETULETOL] gave an Activity (HCT-116 [14]) of 86.8%, an Activity (HCT-116 [15]) of 96.8% and an Activity (HCT-116 [16]) of 90.3%. The Activity (HCT-116 [17]) was 69% and the “inhibition (INH)” value [4] was 46.7%.

For `O=C(O)/C=C/c1ccc(O)cc1` [COUMARIC ACID], the Ratio (HEK293 [1]) was 0.93 and the Activity (HCT-116 [2]) was 99.3%.

For `CC(C)=CCc1cc(/C=C/C(=O)O)ccc1O` [DRUPANIN], the Activity (HCT-116 [6]) was 146%, the “inhibition (INH)” value [4] was 84.3% and the Activity (HCT-116 [7]) was 105.8%. For the same molecule, the inhibition (HCT-116 [8]) was “Dose-dependent effect”, the IC50 [9] was 25.6 µM and the inhibition [10] was “Active”. For the same molecule, the Ratio (HEK293 [1]) was 0.36, the inhibition [11] was “Active” and the Activity (HCT-116 [12]) was 101.2%. For the same molecule, the Activity (HCT-116 [5]) was 127.1% and the inhibition [13] was “Active”.

In the case of `COc1ccc(-c2oc3cc(O)cc(O)c3c(=O)c2O)cc1` [KAEMPFERIDE], the Activity (HCT-116 [14]) is reported as 173.3%, the Activity (HCT-116 [15]) is reported as 79.9% and the Activity (HCT-116 [16]) is reported as 87.6%. The Activity (HCT-116 [17]) was 102.5% and the “inhibition (INH)” value [4] was 39.5%.

In the case of `COC(=O)/C=C/c1ccc(OC)c(CC=C(C)C)c1` [PALICATIN B METHYL ETHER], the IC50 (HCT-116 [18]) is reported as 37.6 µM and the Ratio (HEK293 [19]) is reported as 1.17.

`COC(=O)/C=C/c1ccc(O)c(CC=C(C)C)c1` [PLICATIN B] gave an IC50 (HCT-116 [18]) of 10.6 µM.
